Bioassay records (PubChem)
GalR3 antagonist = antagonists of human GalR3; HEK293 GalR3-CNG cAMP membrane potential fluorescence; galR3 body fused to GalR1 C-terminus; O60755; inhibition, % at 3 µM; actives 0.44% (n = 360,000); AID 651719;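 active = inhibition above the screen-wide average plus 3 SD, cut at about 13% in these data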;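 also: forskolin and galanin both at EC90 stimulate the cells; cAMP rise reported by CNG channel membrane potential dye signal; 0% = forskolin plus galanin with DMSO and 100% = forskolin alone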
Target sequence (O60755 1-299 limits assumed): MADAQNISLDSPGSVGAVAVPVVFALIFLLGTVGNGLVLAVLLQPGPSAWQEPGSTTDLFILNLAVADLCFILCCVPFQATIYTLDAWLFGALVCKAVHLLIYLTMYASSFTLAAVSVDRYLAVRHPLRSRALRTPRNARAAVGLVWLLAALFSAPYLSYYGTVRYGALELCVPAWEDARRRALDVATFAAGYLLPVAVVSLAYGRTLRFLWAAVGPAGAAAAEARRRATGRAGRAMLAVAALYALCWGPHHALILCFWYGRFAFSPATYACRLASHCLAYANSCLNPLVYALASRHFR
OX1R antag-1 = antagonists of human orexin 1 receptor; CHO/OX1R cells, Fluo-8 calcium fluorescence, orexin A; inhibition, % at 5 µM; actives 0.43% (n = 330,000);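 active = inhibition above its plate's threshold, mean inhibition of all tested compounds on the plate plus 3 SD, cut at about 37% in these data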;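 also: 0% = orexin A challenge wells and 100% = SB-334867-A antagonist wells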
Target sequence (O43613 whole entry, looked up): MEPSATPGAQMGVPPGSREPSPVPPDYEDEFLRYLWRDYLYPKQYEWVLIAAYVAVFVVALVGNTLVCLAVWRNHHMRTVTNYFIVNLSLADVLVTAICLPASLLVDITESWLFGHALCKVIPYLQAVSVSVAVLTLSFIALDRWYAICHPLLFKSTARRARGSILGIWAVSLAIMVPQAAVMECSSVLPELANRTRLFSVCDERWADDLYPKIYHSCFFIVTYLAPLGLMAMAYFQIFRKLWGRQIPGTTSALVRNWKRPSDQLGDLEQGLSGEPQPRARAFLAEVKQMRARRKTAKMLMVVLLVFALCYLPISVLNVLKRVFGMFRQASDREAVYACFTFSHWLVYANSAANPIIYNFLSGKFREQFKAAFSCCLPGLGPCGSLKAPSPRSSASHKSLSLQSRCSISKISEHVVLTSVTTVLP
OX1R antag-2 = OX1R (human) antagonism | OX1R-expressing cells, FRET antagonist read-out | inhibition, % at 6.6 µM | actives 1.8% (n = 330,000); in the data active = inhibition mostly above about 38%, no sharp cut-off; inactive = mostly below about 40%;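 also: 0% = agonist challenge alone and 100% = reference antagonist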
GPR7 antag = human neuropeptides B/W receptor 1 antagonism; GPR7-expressing cells, fluorescence antagonist assay; inhibition, % at 4.4 µM; actives 1.1% (n = 290,000); AID 1861; in the data active = inhibition above about 16%, passing the limit was not always enough;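 also: cells stimulated with the agonist NPW; 0% = agonist with vehicle and 100% = vehicle without agonist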
CHO parental Ca = counter-screen: ATP calcium response change in parental CHO cells; parental CHO-K1, ATP-induced calcium, Fluo-8 fluorescence; inhibition, % at 5.6 µM; actives 0.63% (n = 330,000);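 active = inhibition above that plate's mean sample inhibition plus 3 SD, cut at about 26% in these data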;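 also: 0% = ATP-challenged DMSO wells and 100% = DMSO wells without ATP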
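Measured by: calcium-sensitive Fluo-8 fluorescence / Test system: CHO parental line / Controls: ATP-challenged DMSO wells low, unchallenged DMSO wells high / Measure: % inhibition / Compound: single nominal dose of 5.6 µM per compound / Replicates: single well per compound, no replicates / Reagent: ATP as calcium-mobilizing challenge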
GPR7 antag cf = human GPR7 antagonism, confirmation assay; shares compounds with GPR7 antag; GPR7-expressing cells, calcium fluorescence antagonist mode; inhibition, % at 4.4 µM; actives 52% (n = 2,400); AID 1952; in the data active = inhibition above about 24%;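 also: stimulated with the GPR7 agonist NPW; 0% = agonist plus vehicle and 100% = vehicle alone without agonist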
MCHR1 antagonist = counter-screen for GPR7 antagonists: antagonists of human MCHR1; actives 62% (n = 2,400); shares compounds with GPR7 antag; inhibition, % at 4.4 µM; MCHR1-expressing cells, fluorescence antagonist assay; in the data active = inhibition above about 22%;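 also: 0% = vehicle with agonist and 100% = vehicle without agonist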
* hit, by the source's call; x = not tested or not shown. The list is not random: actives were taken first. Their share in the collection is about 3.1%.

SMILES	GalR3 antagonist	OX1R antag-1	OX1R antag-2	GPR7 antag	CHO parental Ca	GPR7 antag cf	MCHR1 antagonist
COc1ccc(CCNC(=O)N2c3ccccc3Sc3ccccc32)cc1	-3.1	29.8	45.0	42.3*	36.2*	44.6*	77.3*
CC(C)(C)c1ccc(C(=O)N2CCC(C(=O)c3ccccc3)CC2)cc1	-11.0	-1.1	-5.8	41.1*	24.5	38.7*	38.3*
Cc1nn(CC(=O)Nc2ccccc2C(F)(F)F)c(=O)c2cccn12	-7.3	-4.6	7.6	31.3*	-9.0	9.2	0.9
CCOC(=O)N1CCN(C(=O)c2ccc3c(=O)n(Cc4ccccc4OC)c(=S)[nH]c3c2)CC1	-2.1	-28.8	14.7	11.6	-5.3	x	x
C=CCOc1ccc(CN(C)CC(=O)Nc2ccc3c(c2)CCC3)cc1	-5.2	-34.1	11.1	24.0*	-10.8	1.2	33.0*
O=C(CCc1ccccc1)N1CCN(c2ccc([N+](=O)[O-])cc2)CC1	-7.7	7.9	24.0	26.4*	2.5	37.1*	37.3*
COc1ccc(Oc2cn[nH]c2-c2ccc(O)cc2O)cc1	11.1	0.2	0.7	9.0	8.8	x	x
O=C(c1cnccn1)N(Cc1ccco1)C1(C(=O)NC2CCCC2)CCCCC1	-4.6	-11.8	9.0	40.2*	-10.1	30.6*	15.9
CC(C)SCCCCOc1ccc2ccccc2c1	-4.0	-9.9	5.0	-10.7	-2.0	x	x
N/N=C(/Cc1nc2ccccc2[nH]1)c1ccc([N+](=O)[O-])cc1	-7.2	8.8	28.2	36.1*	0.2	1.8	21.3
O=C(O)c1ccccc1C(=O)NCc1cccnc1	-0.8	2.8	12.9	-13.4	5.8	x	x
CCCN(CCC)S(=O)(=O)c1ccc(N2CCCC2=O)c([N+](=O)[O-])c1	1.7	-10.9	38.0	-3.0	4.1	x	x
CC1(C)C2CCC(C2)C1(C)NC(=O)CNCC1CCCCC1 (stereo not drawn)	-8.6	-20.0	15.9	32.6*	-13.8	38.2*	22.3*
CNC(=O)c1nnsc1S(=O)(=O)c1ccc(Cl)cc1	-2.1	x	x	25.5*	x	x	x
CC(=O)N1CCN(CC(=O)Nc2ccc3c(c2)CCC3)CC1	-4.1	-6.0	22.1	22.6*	-5.8	-10.3	-0.5
O=S1(=O)N[C@@H](Cc2ccccc2)COc2cccc(N3CCCC3)c21	-6.6	x	x	x	x	x	x
NS(=O)(=O)c1cc(C(=O)OCC(=O)c2ccccc2)c(Cl)cc1Cl	9.1	-17.7	19.0	21.8*	-13.9	17.7	0.0
O=C(COc1ccc(Cl)cc1)NCCNc1ccc([N+](=O)[O-])cc1	-11.5	-28.2	10.0	52.0*	-11.0	48.6*	51.4*
OCC1CCCCN1CCNCc1cn[nH]c1-c1cccc2ccccc12 (stereo not drawn)	-7.2	-17.0	9.6	1.5	-1.0	x	x
O=C(NCc1ccccc1Cl)c1ccc(S(=O)(=O)Nc2cccc(C(F)(F)F)c2)cc1	-3.3	21.9	3.3	24.3*	16.9	32.4*	46.2*
Cc1nn(-c2ccccc2)c2nc(C(F)(F)F)[nH]c(=O)c12	-0.9	-13.3	9.1	-0.7	-9.3	x	x
Cc1ccc(S(=O)(=O)N2C[C@H]3C(=O)C[C@@H](c4ccccc4C)N(S(=O)(=O)c4ccc(C)cc4)[C@H]3C[C@H]2c2ccccc2)cc1	-3.8	x	x	x	x	x	x
COc1ccccc1C(=O)Nc1ccc2c(C)cc(=O)oc2c1	-5.6	-23.9	7.6	42.0*	-14.0	13.7	10.5
Cc1cc(Cl)ccc1NNC(=O)c1cccs1	-2.5	-5.2	1.2	22.9*	-13.8	0.6	3.2
O=C(Nc1ccc(S(=O)(=O)Nc2ccc(Cl)cc2)cc1)C1CCCO1 (stereo not drawn)	-6.4	13.7	8.8	3.3	7.8	x	x
SMILES	GalR3 antagonist	OX1R antag-1	OX1R antag-2	GPR7 antag	CHO parental Ca	GPR7 antag cf	MCHR1 antagonist
COC(=O)[C@]12C[C@H](CC(=O)NCc3ccccc3)C(=O)N(Cc3ccccc3)C1=C[C@H](C1CCCC1)O[C@@H]2C	-7.8	x	x	x	x	x	x
O=C(N/N=C/c1cc2c(cc1[N+](=O)[O-])OCO2)c1cccnc1	-0.8	-10.9	42.5	-8.2	-1.7	x	x
CCOc1ccc(/C=N/N2C(=O)C(CC(=O)Nc3ccc(F)cc3F)SC2=NC)cc1OC (stereo not drawn)	0.3	-1.4	10.6	-9.5	-0.5	x	x
COC(=O)[C@@]12C[C@@H](CC(=O)N3CCCCC3)C(=O)N(Cc3ccccc3)C1=CCC(C)(C)C2	-9.4	x	x	x	x	x	x
Cc1cc(Cl)ccc1OC(C)C(=O)Nc1ccc(S(=O)(=O)N2CCOCC2)cc1 (stereo not drawn)	-1.5	12.2	-7.0	34.7*	14.2	23.7	26.0*
COc1ccc(S(=O)(=O)Nc2ccccc2C(F)(F)F)cc1	-5.5	-30.5	9.2	-8.3	-12.4	x	x
Cc1cccc(C)c1OCCOC(=O)c1n[nH]c2ccccc12	4.4	-18.3	13.2	-8.7	-33.4	x	x
c1ccc2c(-c3[nH]ncc3CNCCCn3ncc4ccccc43)cccc2c1	-8.9	-23.4	17.3	22.4*	21.6	27.1*	51.7*
CC1CCN(CCCNC(=O)c2ccc(CSCc3cccc(Cl)c3)o2)CC1	-9.0	-21.7	9.6	21.8*	-17.8	16.8	13.1
CC(NCCC1(Cc2ccccc2Cl)CCOC(C)(C)C1)c1cccs1 (stereo not drawn)	-8.2	-40.6	4.6	27.6*	-29.1	30.9*	19.9
O=C(Nc1cccc(C(F)(F)F)c1)c1csc([C@@H]2O[C@H](CO)[C@H](O)[C@H](O)[C@H]2O)n1	-4.9	x	x	x	x	x	x
Cc1ccc(S(=O)(=O)N2CCC(C(=O)OCCOc3ccccc3)CC2)cc1C	-3.6	-18.5	14.8	x	-5.4	x	x
CN(C)c1ccc(/C=C(\C#N)C(=O)Nc2nc3c(s2)CCN(Cc2ccccc2)C3)cc1	-5.0	23.4	3.2	26.0*	-0.4	33.3*	31.2*
Cc1nnc(NCc2n[nH]c(=O)c3ccccc23)c2ccccc12	-5.1	-20.1	1.3	21.7*	-7.3	5.6	-6.9
COC(=O)C1=C(C)N(Cc2ccccc2)C(=NCc2cccc(C(F)(F)F)c2)N[C@H]1c1cccc(F)c1	-9.0	2.4	35.3	37.5*	15.5	70.1*	71.2*
CC1(C(=O)Nc2ccc(Cl)c(Cl)c2)CCN1C(=O)Cc1cccc2ccccc12 (stereo not drawn)	-6.5	x	x	x	x	x	x
CC(C)c1cc(N2CCN(C(=O)c3ccco3)CC2)n2c(nc3ccccc32)c1C#N	3.9	-28.6	16.5	25.3*	-19.9	-8.7	2.8
CCOC(=O)N1CCC(=NNc2ccc(S(N)(=O)=O)cc2[N+](=O)[O-])CC1	0.3	-1.9	58.7*	-7.6	-1.8	x	x
C=CCNc1cccc2c1S(=O)(=O)N[C@@H](Cc1ccccc1)CO2	-6.1	x	x	x	x	x	x
Cc1cc(=O)oc2cc(OC(=O)c3ccccc3)ccc12	-1.7	-21.1	9.8	x	-16.7	x	18.2
CCOC(=O)C1CCN(C(=O)c2ccc(C)o2)CC1	-2.9	-3.5	-3.1	x	-4.5	x	x
